Measurements reported in ChEMBL document CHEMBL4689842, “EUbOPEN Chemogenomics Library wave 1” (2021).

Experiments:
[1] = tested on: U2OS; assay: Multiplex assay against U2OS; type: toxicity, cell-based; conditions: human
Outline: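 Compound was added to live cells that had been stained at seeding with Hoechst33342, BioTracker Green Microtubule Cytoskeleton Dye, MitoTracker Red and Annexin V Alexa Fluor 680, and imaging followed on a CQ1 microscope at 37°C and 5% CO2. CellPathfinder machine-learning gating divided cells into Hoechst high-intensity objects or normal cells, normal cells into healthy, pyknosed or fragmented nuclei, and pyknosed cells into mitotic or apoptotic. Tubulin, mitochondrial-mass and membrane-permeability phenotypes are per cents of healthy-nucleus cells.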

[2] = tested on: U2OS; assay: Incucyte cell viability with U2OS; type: toxicity, cell-based; conditions: human, 10 µM, compound concentration 10 uM; also: filed as whole numbers so only -1 and 0 and 1 occur
[3] = 24 h, 1 µM, compound concentration 1 uM, replicate 2
[4] = 24 h, 10 µM, compound concentration 10 uM, replicate 1
[5] = 24 h, 10 µM, compound concentration 10 uM, replicate 2
[6] = 48 h, 1 µM, compound concentration 1 uM, replicate 1
[7] = 48 h, 1 µM, compound concentration 1 uM, replicate 2
[8] = 48 h, 10 µM, compound concentration 10 uM, replicate 1
[9] = 48 h, 10 µM, compound concentration 10 uM, replicate 2

CCC(=O)O[C@]1(C(=O)SCF)[C@H](C)C[C@H]2[C@@H]3C[C@H](F)C4=CC(=O)C=C[C@]4(C)[C@@]3(F)[C@@H](O)C[C@@]21C [FLUTICASONE PROPIONATE]
Population Tubulin-Different-Phenotype (%) [1, 3]: 20% | Total Cell Count [1, 3]: 78 | Population Apoptotic (%) [1, 4]: 53% | Population Fragmented Nuclei (%) [1, 4]: 17% | Population Healthy Nuclei (%) [1, 4]: 61% | Population Hoechst High Intensity Objects (%) [1, 4]: 9% | Population Membrane Permeable-Phenotype (%) [1, 4]: 43% | Population Mitochondria Different-Phenotype (%) [1, 4]: 24% | Population Mitotic Cells (%) [1, 4]: 46% | Population Normal (%) [1, 4]: 90% | Population Pyknosed Nuclei (%) [1, 4]: 21% | Population Tubulin-Different-Phenotype (%) [1, 4]: 41% | Total Cell Count [1, 4]: 189 | Population Apoptotic (%) [1, 5]: 58% | Population Fragmented Nuclei (%) [1, 5]: 5% | Population Healthy Nuclei (%) [1, 5]: 78% | Population Hoechst High Intensity Objects (%) [1, 5]: 8% | Population Membrane Permeable-Phenotype (%) [1, 5]: 6% | Population Mitochondria Different-Phenotype (%) [1, 5]: 31% | Population Mitotic Cells (%) [1, 5]: 41% | Population Normal (%) [1, 5]: 91% | Population Pyknosed Nuclei (%) [1, 5]: 16% | Population Tubulin-Different-Phenotype (%) [1, 5]: 25% | Total Cell Count [1, 5]: 59 | Population Apoptotic (%) [1, 6]: 53% | Population Fragmented Nuclei (%) [1, 6]: 4% | Population Healthy Nuclei (%) [1, 6]: 89% | Population Hoechst High Intensity Objects (%) [1, 6]: 2% | Population Membrane Permeable-Phenotype (%) [1, 6]: 5% | Population Mitochondria Different-Phenotype (%) [1, 6]: 10% | Population Mitotic Cells (%) [1, 6]: 46% | Population Normal (%) [1, 6]: 97% | Population Tubulin-Different-Phenotype (%) [1, 6]: 8% | Total Cell Count [1, 6]: 304 | Population Apoptotic (%) [1, 7]: 20% | Population Fragmented Nuclei (%) [1, 7]: 1% | Population Healthy Nuclei (%) [1, 7]: 93% | Population Hoechst High Intensity Objects (%) [1, 7]: 8% | Population Membrane Permeable-Phenotype (%) [1, 7]: 8% | Population Mitochondria Different-Phenotype (%) [1, 7]: 12% | Population Mitotic Cells (%) [1, 7]: 80% | Population Normal (%) [1, 7]: 91% | Population Pyknosed Nuclei (%) [1, 7]: 5% | Population Tubulin-Different-Phenotype (%) [1, 7]: 19% | Total Cell Count [1, 7]: 113 | Population Apoptotic (%) [1, 8]: 72% | Population Fragmented Nuclei (%) [1, 8]: 13% | Population Healthy Nuclei (%) [1, 8]: 67% | Population Hoechst High Intensity Objects (%) [1, 8]: 6% | Population Membrane Permeable-Phenotype (%) [1, 8]: 42% | Population Mitochondria Different-Phenotype (%) [1, 8]: 18% | Population Mitotic Cells (%) [1, 8]: 27% | Population Normal (%) [1, 8]: 93% | Population Pyknosed Nuclei (%) [1, 8]: 19% | Population Tubulin-Different-Phenotype (%) [1, 8]: 38% | Total Cell Count [1, 8]: 260 | Population Apoptotic (%) [1, 9]: 45% | Population Fragmented Nuclei (%) [1, 9]: 4% | Population Healthy Nuclei (%) [1, 9]: 85% | Population Hoechst High Intensity Objects (%) [1, 9]: 3% | Population Membrane Permeable-Phenotype (%) [1, 9]: 11% | Population Mitochondria Different-Phenotype (%) [1, 9]: 14% | Population Mitotic Cells (%) [1, 9]: 54% | Population Normal (%) [1, 9]: 96% | Population Pyknosed Nuclei (%) [1, 9]: 11% | Population Tubulin-Different-Phenotype (%) [1, 9]: 22% | Total Cell Count [1, 9]: 101 | Growth Rate ([2]; 0 h, replicate number 1, timepoint 0 hours): 0 | Growth Rate ([2]; 6 h, replicate number 2, timepoint 6 hours): 1 | Growth Rate ([2]; 12 h, replicate number 2, timepoint 12 hours): 1 | Growth Rate ([2]; 18 h, replicate number 1, timepoint 18 hours): 1 | Growth Rate ([2]; 24 h, replicate number 1, timepoint 24 hours): 1
